Screening results deposited in PubChem BioAssay by Broad Institute.
The list is not random: actives were taken first. Their share in the collection is about 2.9%.
dFosB activator: activators of delta FosB homodimer, primary screen, biochemical, fluorescence polarization, TAMRA-CDK5 oligo, single point | purified delta FosB; percent of positive-control signal above neutral wells | Protein FosB (Mus musculus), P13346 | 340,000 tested, 0.99% active | AID 493131, 2011 | activation, % at 25 µM;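 active = mean activation above about 17%, with every replicate also reaching it, limit read from the data, passing the limit was not always enough; inconclusive = only one of the two conditions met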
Cneo AK release: Cryptococcus neoformans cell lysis inducers, primary screen, AK release luminescence, single concentration; C. neoformans lysis, adenylate kinase release luminescence, 4 h; normalised: neutral wells 0, clomiphene wells 100; lysis activity, % at 15 µM; 360,000 tested, 0.2% active;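 active = mean lysis activity across replicates of at least 80%, whatever share of replicates individually reach that level; inactive = mean lysis activity below 80%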
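Test system: log-phase Cryptococcus neoformans yeast cells; Quantity: yeast cell density of 5 × 10^6 cells/mL; Buffer or medium: YPD; Doses: single compound concentration per well; Timing: 4 h at 37 °C static, read 1 h later; Measured by: AK luminescence; Read-out basis: lysis from increased AK signal; Control set: Clomiphene as positive control.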
GSIS activator: GLuc luminescence reporter in INS-1E cells, primary screen for activators of glucose-dependent secretion of insulin | 370,000 tested, 0.61% active | activation, % at 16.6 µM | INS-1E GLuc reporter insulin secretion, 2-3 h | AID 743287, 2014;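 active = lowest replicate activation of at least 40%, so every replicate reaches that level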;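 note: 0% = median of neutral control wells and 100% = median of IBMX positive control wells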
PAX8 reporter: inhibitors of PAX8-driven TPO luciferase reporter, primary screen, RMG-I cells, single concentration | inhibition, % at 12.6 µM | AID 652154, 2013 | SteadyGlo, 24 h | 360,000 tested, 1.2% active;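 active = mean replicate inhibition at least 60% with every replicate also reaching 60%; inconclusive = only one of the two criteria is met; inactive = mean below 60% and not all replicates reaching 60%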;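 note: luciferase light reporting Pax8 driven TPO promoter activity; plate controls were median of neutral control wells for no effect and mitoxantrone controls for full effect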
CDK5 inh: inhibitors of human CDK5/p35 kinase, primary screen, biochemical, single concentration; Cyclin-dependent kinase 5 (Homo sapiens) + Cyclin-dependent kinase 5 activator 1 (Homo …; Recombinant CDK5/p35, ADP-Glo luminescence, 60 min; inhibition, % at 10 µM; 330,000 tested, 0.01% active; AID 488839, 2010;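 active = highest replicate inhibition of at least 50% and at least 75% of replicates reaching 50%; inconclusive = only one of the two criteria met; inactive = both criteria failed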;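 note: plate controls were DMSO neutral control for no effect and GW8510 at 10 µM for full effect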
Target sequence (Q00535 whole entry, looked up): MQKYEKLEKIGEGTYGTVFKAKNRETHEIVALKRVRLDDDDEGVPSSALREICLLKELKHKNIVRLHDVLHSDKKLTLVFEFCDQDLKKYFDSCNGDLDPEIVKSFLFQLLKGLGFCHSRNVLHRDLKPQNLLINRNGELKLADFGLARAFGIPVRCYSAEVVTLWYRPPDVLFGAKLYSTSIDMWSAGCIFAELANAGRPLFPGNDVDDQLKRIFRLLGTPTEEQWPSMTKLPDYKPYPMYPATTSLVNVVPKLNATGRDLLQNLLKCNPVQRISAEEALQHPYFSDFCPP
Target sequence (Q15078 whole entry, looked up): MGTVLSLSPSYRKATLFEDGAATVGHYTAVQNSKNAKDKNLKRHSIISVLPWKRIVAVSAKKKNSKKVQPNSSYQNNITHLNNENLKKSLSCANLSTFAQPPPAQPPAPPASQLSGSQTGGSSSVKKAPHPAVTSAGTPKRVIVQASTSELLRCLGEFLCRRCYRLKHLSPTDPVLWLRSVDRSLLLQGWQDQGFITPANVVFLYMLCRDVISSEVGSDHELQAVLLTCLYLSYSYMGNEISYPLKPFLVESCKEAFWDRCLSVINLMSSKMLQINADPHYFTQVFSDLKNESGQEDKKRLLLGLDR
HIV Env fusion: inhibitors of HIV-1 Env-driven cell-cell fusion, primary screen, HeLa-JRFL effector, CEM21 target cells, luciferase. inhibition, % at 12.3 µM. 360,000 tested, 1.1% active. AID 651610, 2012;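 active = mean replicate inhibition score of at least 50 and every replicate individually at or above 50; inconclusive = only one of the two criteria met; inactive = mean below 50 and not all replicates reaching 50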;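 note: 0% = plate neutral controls and 100% = maraviroc near 300 nM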
* marks the source's active call; other numbers are inactive results; ? = inconclusive; . = not tested or not shown; [ ] = remark or other dose.

SMILES | dFosB activator | Cneo AK release | GSIS activator | PAX8 reporter | CDK5 inh | HIV Env fusion
COCC#Cc1ccc2c(c1)O[C@H](CN(C)CC1CCCC1)[C@@H](C)CN([C@H](C)CO)S2(=O)=O | . | 6 | 0 | -7 | . | -15[16.7 µM]
C[C@@H]1CCCCO[C@@H](CN(C)Cc2ccc(C(F)(F)F)cc2)[C@H](C)CN([C@H](C)CO)C(=O)c2cc(NS(=O)(=O)c3cccs3)ccc2O1 | . | 3 | -19 | 89* | . | ?
COCCNC(=O)C[C@@H]1C[C@@H]2c3cc(NS(C)(=O)=O)ccc3O[C@@H]2[C@@H](CO)O1 | . | 5 | 14 | -26 | . | -13[16.7 µM]
CC(C)Cn1nc(NC(=O)c2ccco2)c2cc3ccccc3nc21 | -3 | . | 74* | -18 | 2 | -18
C[C@@H]1CN([C@@H](C)CO)C(=O)Cc2cc(NS(=O)(=O)c3ccccc3)ccc2O[C@H]1CN(C)Cc1ccc(Cl)c(Cl)c1 | . | 9 | -25 | 114* | . | 88*[16.7 µM]
Cc1cc(C(=O)Nc2cccc3c2O[C@H](CN(C)S(=O)(=O)c2ccccc2)[C@H](C)CN([C@@H](C)CO)C3=O)n(C)n1 | . | -62 | 0 | -11 | . | -5[16.7 µM]
CCOc1ccc(-n2c(=S)sc3c(=O)[nH]c(SCC(=O)NC4CCCCC4)nc32)cc1 | . | 1 | . | 10 | . | -3
C/C=C/c1ccc([C@@H]2[C@@H](C#N)N(C(=O)NC3CCCCC3)[C@@H]2CO)cc1 | . | 55 | -9 | -2 | . | -16[16.7 µM]
COC(=O)Cn1cnc2c(Cl)nc(F)nc21 | -6 | -3 | 5 | 32 | 0 | 89*
C[C@H]1CCCCO[C@H](CN(C)C(=O)CCC(F)(F)F)[C@@H](C)CN([C@@H](C)CO)C(=O)c2cc(NC(=O)CCC(F)(F)F)ccc2O1 | . | 47 | -7 | -4 | . | 12[16.7 µM]
O=C(Nc1ccccc1)N1CCCCN2[C@@H](CO)[C@H](c3ccc(C#Cc4ccccc4)cc3)[C@@H]2C1 | . | 1 | -29 | 72* | . | .
C[C@@H]1CCCCO[C@@H](CN(C)C(=O)c2ccncc2)[C@H](C)CN([C@@H](C)CO)C(=O)c2cc(NC(=O)CCC(F)(F)F)ccc2O1 | . | 3 | -20 | -22 | . | -5[16.7 µM]
N#Cc1c(F)cccc1N1CCC(C#N)CC1 | 7 | . | . | -23 | -1 | 64*
O=C1/C(=C/c2ccc(F)cc2)SC(=S)N1CC(=O)N1CCCCC1c1cccnc1 (configuration not stated) | -12 | -7 | -6 | 70* | -2 | -1
Cc1ccccc1COC[C@H](CC(C)C)N1CCN(C(=O)c2cccc(C(F)(F)F)c2)CCC1=O | -20 | 15 | -20 | 16 | -1 | 72*
Nc1nc(CCl)nc(N(c2ccccc2)c2ccccc2)n1 | . | 3 | 37 | 99* | . | 10
C[C@H](CO)N1C[C@H](C)[C@H](CN(C)S(=O)(=O)c2ccc(Cl)cc2)Oc2ccc(NC(=O)Cc3cn(C)c4ccccc34)cc2CC1=O | . | . | -9 | 36 | . | ?
O=C(Nc1cc(F)ccc1F)N[C@@H]1CC[C@H](CCn2cc(C3CCCCC3)nn2)O[C@H]1CO | . | -6 | 2 | 7 | . | -20[16.7 µM]
C[C@@H]1CCCCO[C@H](CN(C)S(=O)(=O)c2cn(C)cn2)[C@@H](C)CN([C@H](C)CO)C(=O)c2cc(NC(=O)Nc3ccc(F)cc3)ccc2O1 | . | 5 | 13 | 8 | . | -2[16.7 µM]
COc1ccccc1-c1ccc2c(c1)O[C@H](CN(C)Cc1ccc3c(c1)OCO3)[C@H](C)CN([C@H](C)CO)S2(=O)=O | . | -1 | -32 | 67* | . | 38[16.7 µM]
S=C(c1ccc(-c2ccccc2)cc1)N1CCOCC1 | 2 | -6 | 4 | -10 | -2 | 63*
COc1ccc(-c2cnc3c(c2)C(=O)N([C@H](C)CO)C[C@H](C)[C@H](CN(C)C(=O)Nc2cccc4ccccc24)O3)cc1 | . | 0 | -42 | . | . | 3[16.7 µM]
CC1CN(c2ccc([N+](=O)[O-])c(NCCOc3ccccc3)c2)CC(C)N1 (configuration not stated) | 3 | -3 | . | 14 | -2 | -3
CSc1nc(N2CCOCC2)cc(N2CCOCC2)n1 | 2 | . | 57 | 1 | -1 | -24
CCN(CC)C(=O)CSc1nc(N)c(C#N)c(-c2cccs2)c1C#N | 5 | 8 | . | 1 | -2 | -30
SMILES | dFosB activator | Cneo AK release | GSIS activator | PAX8 reporter | CDK5 inh | HIV Env fusion
Cn1c(CCN2CCN(c3ccccn3)CC2)nc2cc(NS(=O)(=O)c3ccc(Cl)cc3)ccc21 | -16 | 4 | -9 | 90* | 1 | -5
CN(C(=O)c1ccc2c(c1)SC1=NS(=O)(=O)CCN12)C(c1ccccc1)c1ccccc1 | -4 | . | 93* | -18 | 2 | 16
COc1cc(CNc2ncnc3c2ncn3[C@H]2CN(Cc3ccc(-c4ccccc4)cc3)C[C@@H](CO)O2)cc(OC)c1OC | . | 3 | -14 | 94* | . | 51
COc1ccc(C2=C(C=C(C#N)C#N)C(c3ccccc3C)c3ccccc3O2)cc1OC (configuration not stated) | -3 | . | 13 | 65* | 0 | .
Cc1cccc(C(=O)OCC(=O)c2c(N)n(CC(C)C)c(=O)n(C)c2=O)c1O | 5 | . | -4 | -2 | 0 | 60*
C[C@@H]1CN([C@@H](C)CO)C(=O)c2ccccc2-c2ccccc2CO[C@H]1CN(C)Cc1ccccc1C(F)(F)F | . | . | 4 | 79* | . | .
COc1ccc(CCNS(=O)(=O)c2cccc(F)c2)cc1OC | -12 | 0 | . | . | 1 | -38
COc1cccc(S(=O)(=O)Nc2ccc3c(c2)[C@@H]2C[C@@H](CC(=O)NCc4ccccc4F)O[C@@H](CO)[C@@H]2O3)c1 | . | 0 | 2 | 68* | . | -208[16.7 µM]
S=C(Nc1ccc(Cl)cc1Cl)Nc1ccccc1Oc1ccccc1 | -5 | 360* | . | . | -1 | .
CC(/C=C1\SC(=S)N(CCC(=O)Nc2ccc(O)cc2)C1=O)=C\c1ccccc1 | 23* | 7 | -9 | 74* | 0 | 7
CCOc1ccc(/C=C2/SC(=S)N(CCC(=O)Nc3ccc(C(=O)O)cc3)C2=O)cc1 | 48* | -1 | -1 | . | 1 | .
O=C(Nc1ccc(C(F)(F)F)cc1)Nc1ccc2c(c1)[C@@H]1C[C@H](CC(=O)N3CCc4ccccc4C3)O[C@H](CO)[C@@H]1O2 | . | 7 | -5 | 109* | . | 82*[16.7 µM]
